RanGTP-Impb inh = inhibitors of RanGTP-importin-beta interaction, primary screen, biochemical, FRET, CFP-Ran, YFP-importin-beta, homogeneous; cell-free CFP-Ran/YFP-importin-beta FRET ratio; inhibition, % (no concentration beside the values); actives 1.1% (n = 300,000); AID 2216, 2009;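 active = more than half of the replicate wells show a fall in the fluorescence ratio signal beyond about 16%, limit read from the data, passing the limit was not always enough; inconclusive = exactly half of the replicate wells pass the set limit; inactive = fewer than half of replicates pass the limit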
Runt-SMMHC FRET = inhibitors of RUNX1 Runt–CBFb-SMMHC binding, primary screen, biochemical, FRET, Cerulean-Runt, Venus-CBFb-SMMHC, uHTS; Runt-related transcription factor 1 (Homo sapiens) + Core-binding factor subunit beta …; Cerulean-Runt/Venus-CBFb-SMMHC FRET ratio 530/480, 1 h; inhibition, % at 20 µM; actives 0.74% (n = 220,000);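 active = mean inhibition across duplicate retests at 20 µM reaching about 50%, limit read from the data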;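 note: inhibitors lower the FRET ratio by blocking Runt binding to CBFb-SMMHC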
Runt-CBFb FRET = inhibitors of RUNX1 Runt–CBFb binding, primary screen, biochemical, FRET, Cerulean-Runt, Venus-CBFb, uHTS; actives 0.46% (n = 220,000); inhibition, % at 20 µM; Runt-related transcription factor 1 (Homo sapiens) + Core-binding factor subunit beta …; Cerulean-Runt/Venus-CBFb FRET ratio 530/480, 1 h;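 active = inhibition over about 50% at 20 µM in the single-dose screen, limit read from the data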
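Schedule: protein complex preformed 1 h, compound exposure 1 h, room temperature, dark; test system: Cerulean-labeled Runt domain protein; amount: 100 nM per protein; buffer or medium: Tris 50 mM pH 7.5, KCl, K2SO4, 0.01% BSA; read-out: loss of energy transfer signal; detection: FRET fluorescence; controls: 5 µM unlabeled CBFb as full-inhibition high control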
Hck Nef HTS = inhibitors of Nef-activated human Hck kinase, primary screen, biochemical, Z-Lyte FRET, 384-well, Hck-YEEI | inhibition, % at 20 µM | Tyrosine-protein kinase HCK (Homo sapiens), P08631 | Recombinant Hck-YEEI plus Nef, Z-Lyte FRET kinase assay | AID 463187, 2010 | actives 0.68% (n = 220,000);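 active = Hck-Nef kinase inhibition above about 50%, limit read from the data; inactive = inhibition below that limit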
TbHK1 inh = Trypanosoma brucei hexokinase 1 inhibitors, primary screen, biochemical, G6PDH-coupled NADH absorbance, MLSCN library; hexokinase 1 [Trypanosoma brucei]; recombinant TbHK1, G6PDH-coupled NADH A340; inhibition, % at 10 µM; actives 0.11% (n = 220,000); AID 1430, 2008;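 active = inhibition of 50% or more in the single-dose primary screen; inactive = inhibition below 50%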
Each line names hits and unclear results; the compound was inactive in the other large screens; ! = repeats disagree. Most compounds without a hit are left out; they make up all but 1.9% or so of the library.

COc1ccc(/C=c2\s/c(=C(/C#N)C(=O)NCc3ccco3)n(-c3ccccc3)c2=O)cc1	RanGTP-Impb inh 83
COC(=O)/C=c1/s/c(=C(\C#N)C(=O)NCc2ccco2)n(-c2ccccc2)c1=O	none
C=CCOc1ccc(C2C(C#N)=C(N)N(Nc3ccccc3)C3=C2C(=O)CC(C)(C)C3)cc1OC (stereo not drawn)	Runt-SMMHC FRET 94.5
CCOC(=O)N1CCN(C(=O)/C=C/c2ccc(C(C)(C)C)cc2)CC1	RanGTP-Impb inh 27.7 (no result: Runt-SMMHC FRET, Runt-CBFb FRET, Hck Nef HTS, TbHK1 inh)
COC(=O)C1=CN(CC2CCCO2)C=C(C(=O)OC)C1c1ccsc1 (stereo not drawn)	Runt-SMMHC FRET 134.4, Runt-CBFb FRET 87.6
CCc1ccc(NC(=O)CN(c2ccc(OC)cc2)S(=O)(=O)c2c(C)[nH]c(=O)[nH]c2=O)cc1	none (no result: Runt-SMMHC FRET, Runt-CBFb FRET, Hck Nef HTS, TbHK1 inh)
O=[N+]([O-])c1ccc(/C=N/n2cn[nH]c2=S)cc1	Hck Nef HTS 104.9
Cc1cc(C)nc(NC(=O)c2ccc(COc3ccccc3Cl)cc2)c1	none
COC(=O)C1=C(N)Oc2cc(C)n(CC3CCCO3)c(=O)c2C1c1ccccc1 (stereo not drawn)	none
COc1ccc(C2=NN(CC(=O)NCC(OC)OC)C(=O)CC2)cc1	none (no result: Runt-SMMHC FRET, Runt-CBFb FRET, Hck Nef HTS, TbHK1 inh)
COCCn1c(N)c(C(=O)NCc2cccs2)c2nc3ccccc3nc21	RanGTP-Impb inh 84.4, Runt-SMMHC FRET 69.7
Nc1c2ccccc2nc2ccccc12	RanGTP-Impb inh 175, Runt-SMMHC FRET 82, Hck Nef HTS 93
Cc1ccc(C(=O)NC2CC3CCCC(C2)N3C(=O)NC2CCCCC2)cc1 (stereo not drawn)	none
C/C(CC(=O)NCc1ccc(F)cc1)=N\NC(N)=S	none
CCC(C)NC(=O)c1c(N)n(/N=C/c2ccccn2)c2nc3ccccc3nc12 (stereo not drawn)	RanGTP-Impb inh inconclusive
Nc1c(C(=O)OCC2CCCO2)c2nc3ccccc3nc2n1C1CCCC1 (stereo not drawn)	Runt-SMMHC FRET 84.6
NC(=O)c1nsc(C(=O)N(CCc2ccccc2)C(C(=O)NC2CCCC2)c2ccco2)c1N (stereo not drawn)	RanGTP-Impb inh 88.5
CS(=O)(=O)N1CCN(c2ccc([N+](=O)[O-])c(NCc3ccc(Cl)cc3)c2)CC1	Hck Nef HTS 98.1
CCc1nn2c(NCCCO)cc(C)nc2c1-c1ccc(F)cc1	none (no result: Runt-SMMHC FRET, Runt-CBFb FRET, Hck Nef HTS, TbHK1 inh)
Cc1csc(SCCn2c(N3CCN(c4ccccc4)CC3)nc3c2c(=O)[nH]c(=O)n3C)n1	none
CCCc1cc(=O)oc2c(CN(CC)CC)c(O)c(Cl)cc12	RanGTP-Impb inh 24, Runt-SMMHC FRET 129, Runt-CBFb FRET 91, Hck Nef HTS active
CCc1ccc(N(C(=O)c2snc(C(N)=O)c2N)C(C(=O)NC2CCCC2)c2ccco2)cc1 (stereo not drawn)	none (no result: Runt-SMMHC FRET, Runt-CBFb FRET, Hck Nef HTS, TbHK1 inh)
CCOC(=O)c1cc2c(=O)n3ccccc3nc2n(Cc2ccccc2Cl)c1=N	none (no result: RanGTP-Impb inh, Hck Nef HTS, TbHK1 inh)
CCOC(=O)c1c(N)n(CC(C)NC(=O)C2CC2)c2nc3ccccc3nc12 (stereo not drawn)	Runt-SMMHC FRET 162.7, Runt-CBFb FRET 73.8 (no result: RanGTP-Impb inh)
COC(=O)C1=C(N)Oc2cc(C)n(CC3CCCO3)c(=O)c2C1c1ccccc1OC (stereo not drawn)	none
CC(C)Cc1nnc(NC(=O)CCC(=O)N2CCN(c3ccccc3F)CC2)s1	RanGTP-Impb inh 154.4 (no result: Runt-SMMHC FRET, Runt-CBFb FRET, Hck Nef HTS, TbHK1 inh)
N#C/C(=C\c1c(Oc2ccccc2F)nc2ccccn2c1=O)C(=O)NC1CCS(=O)(=O)C1 (stereo not drawn)	RanGTP-Impb inh 127.8 (no result: Runt-SMMHC FRET, Runt-CBFb FRET, Hck Nef HTS, TbHK1 inh)
COc1ccc(-n2c(O)c(/C=N/NS(=O)(=O)c3ccc(C)cc3)c3ccccc3c2=O)cc1OC	none
COC(=O)C1=C(C)NC2=C(C(=O)CCC2)C1c1ccsc1 (stereo not drawn)	none
Cc1onc(-c2ccccc2Cl)c1C(=O)NC(=S)Nc1ccc(C(C)(C)C)cc1	none
Cc1ccn(CCC(=O)O)n1	none
CCN1CCc2nc(SCC(=O)Nc3ccc(OC)cc3)c(C#N)cc2C1	RanGTP-Impb inh inconclusive, Runt-SMMHC FRET 94
COC(=O)c1cccc(/C=N/NC(N)=S)c1O	RanGTP-Impb inh 42.3, Runt-SMMHC FRET 84.0
Cc1ccc(-c2cc(C(=O)Nc3sc4c(c3C(=O)NCc3ccco3)CCC4)[nH]n2)c(O)c1	RanGTP-Impb inh inconclusive
COc1ccc(C2CC(=O)N3CN(Cc4ccco4)CSC3=C2C#N)cc1 (stereo not drawn)	none
Cc1cc(C(=O)CN2C(=O)c3cccc(N)c3C2=O)c(C)n1Cc1cccs1	RanGTP-Impb inh 66.4, Runt-SMMHC FRET 61.6
